# Test results: ChEMBL document CHEMBL1914454, “Novel N-linked aminopiperidine inhibitors of bacterial topoisomerase type II: broad-spectrum antibacterial agents with reduced hERG activity” (J Med Chem, 2011)
# pIC50: −log10 of the molar value.
# Tests used:
# [1] = Half life in Wistar Han rat at 4 mg/kg, iv; type: ADME, organism-based; set-up: dose 4 mg/kg, route intravenous; conditions: in vivo
# Outline: (§1)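 Groups of three Wistar Han rats received a bolus injection into a cannulated jugular vein. Serial 200 μL whole-blood samples taken over time; plasma drug measured by LC-MS/MS; parameters estimated by noncompartmental analysis.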
# [2] = Clearance in Beagle dog at 3 mg/kg, iv; type: ADME, organism-based, Canis lupus familiaris; set-up: dose 3 mg/kg, route intravenous; conditions: in vivo
# Outline: (§2)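 Plasma was sampled from 0 to 24 h and drug measured by LC–MS/MS. Parameters came from noncompartmental analysis.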
# [3] = AUC in Wistar Han rat at 4 mg/kg, iv; type: ADME, organism-based; set-up: dose 4 mg/kg, route intravenous; conditions: plasma; outline: as §1
# Staphylococcus aureus [4] = assay: Antibacterial activity against Staphylococcus aureus ARC516 infected in CD1 mouse neutropenic thigh infection model assessed as 1 log reduction in colony forming unit per […] at 24 mg/kg, ip qd administered 2 hrs post-infection measured 24 hrs post-treatment relative to vehicle treated control; type: functional; conditions: route intraperitoneal
# Outline: (§3)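 CD-1 mice were made neutropenic with ip cyclophosphamide, 150 mg/kg at 4 days and 100 mg/kg at 1 day before infection. Methicillin-susceptible strain, target inoculum 5 × 10⁵ cfu/thigh. Groups of five received ip drug q.d. in 5% dextrose with lactic acid, pH 5.0, starting 2 h post-infection; five mice got vehicle. At 24 h, thighs were homogenized, plated on tryptic soy agar and incubated at 37 °C overnight for cfu.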
# Escherichia coli = assay: Antibacterial activity against Escherichia coli W3110 after 18 to 24 hrs by broth microdilution method; type: functional; conditions: K-12 substr. W3110
# Outline: (§4)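 Broth microdilution following CLSI guidelines in Mueller Hinton broth. Compounds in DMSO, diluted to 2% DMSO final, 11 doubling dilutions from 64 to 0.06 μg/mL. Incubated at 35 °C for 18−24 h; growth read by absorbance at 620 nm.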
# Mus musculus [5] = assay: AUC (infinity) in Staphylococcus aureus ARC516 infected in CD1 mouse neutropenic thigh infection model at 12 mg/kg, ip qd by LC-MS/MS analysis; type: ADME, organism-based; set-up: time infinity, dose 12 mg/kg, route intraperitoneal; conditions: in vivo
# Outline: (§5)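 CD-1 mice made neutropenic with ip cyclophosphamide (150 mg/kg day −4, 100 mg/kg day −1), thigh-infected with S. aureus ARC516 (target 5 × 10⁵ cfu/thigh). Dosed ip once daily starting 2 h post-infection, in 5% dextrose with lactic acid, pH 5.0. Groups of three sacrificed at timed intervals; cardiac-puncture blood; plasma analysed by LC-MS/MS; noncompartmental analysis.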
# [6] = Octanol-phosphate buffer partition coefficient, log D of the compound at pH 7.4 by LC/MS/UV analysis; conditions: octanol/phosphate buffer
# [7] = AUC in Beagle dog at 3 mg/kg, iv; type: ADME, organism-based, Canis lupus familiaris; set-up: dose 3 mg/kg, route intravenous; conditions: plasma; outline: as §2
# Mus musculus [8] = assay: AUC (infinity) in Staphylococcus aureus ARC516 infected in CD1 mouse neutropenic thigh infection model at 36 mg/kg, ip qd by LC-MS/MS analysis; type: ADME, organism-based; set-up: dose 36 mg/kg, route intraperitoneal, time infinity; conditions: in vivo
# Outline: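 Plasma exposure in CD-1 mice, measured for analysis of the efficacy studies. Groups of three mice were sacrificed at timed intervals and whole blood was drawn by cardiac puncture. Plasma compound levels were measured by LC–MS/MS, and parameters were estimated by a noncompartmental model.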
# Staphylococcus aureus [9] = assay: Antibacterial activity against Staphylococcus aureus ARC516 infected in CD1 mouse neutropenic thigh infection model assessed as 1 log reduction in colony forming unit per […] at 12 mg/kg, ip qd administered 2 hrs post-infection measured 24 hrs post-treatment relative to vehicle treated control; type: functional; conditions: route intraperitoneal; outline: as §3
# Mus musculus [10] = assay: AUC (infinity) in Staphylococcus aureus ARC516 infected in CD1 mouse neutropenic thigh infection model at 24 mg/kg, ip qd by LC-MS/MS analysis; type: ADME, organism-based; set-up: time infinity, dose 24 mg/kg, route intraperitoneal; conditions: in vivo; outline: as §5
# Mus musculus [11] = assay: AUC (infinity) in Staphylococcus aureus ARC516 infected in CD1 mouse neutropenic thigh infection model at 48 mg/kg, ip qd by LC-MS/MS analysis; type: ADME, organism-based; set-up: dose 48 mg/kg, route intraperitoneal, time infinity; conditions: in vivo; outline: as §5
# [12] = Half life in Beagle dog at 3 mg/kg, iv; type: ADME, organism-based, Canis lupus familiaris; set-up: dose 3 mg/kg, route intravenous; conditions: in vivo; outline: as §2
# Streptococcus pneumoniae = assay: Antibacterial activity against penicillin-susceptible Streptococcus pneumoniae D39 after 18 to 24 hrs by broth microdilution method; type: functional
# Outline: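 CLSI broth microdilution in 2.2% (w/v) Mueller Hinton broth with 0.65% (v/v) lysed horse blood. Compounds diluted from DMSO to 2% DMSO final, 11 doubling dilutions from 64 to 0.06 μg/mL. Incubated at 35 °C for 18−24 h; read at 620 nm.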
# [13] = Volume of distribution in Wistar Han rat at 4 mg/kg, iv; type: ADME, organism-based; set-up: dose 4 mg/kg, route intravenous; conditions: in vivo; outline: as §1
# [14] = Fraction unbound in human plasma at 10 uM after 16 hrs by equilibrium dialysis
# [15] = Volume of distribution in Beagle dog at 3 mg/kg, iv; type: ADME, organism-based, Canis lupus familiaris; set-up: dose 3 mg/kg, route intravenous; conditions: in vivo; outline: as §2
# Staphylococcus aureus [16] = assay: Antibacterial activity against Staphylococcus aureus ARC516 infected in CD1 mouse neutropenic thigh infection model assessed as 1 log reduction in colony forming unit per […] at 36 mg/kg, ip qd administered 2 hrs post-infection measured 24 hrs post-treatment relative to vehicle treated control; type: functional; conditions: route intraperitoneal; outline: as §3
# [17] = target: Voltage-gated inwardly rectifying potassium channel KCNH2 (Homo sapiens, UniProt Q12809); assay: Inhibition of human ERG by ionworks HT assay
# [18] = Clearance in Wistar Han rat at 4 mg/kg, iv; type: ADME, organism-based; set-up: dose 4 mg/kg, route intravenous; conditions: in vivo; outline: as §1
# Pseudomonas aeruginosa = assay: Antibacterial activity against Pseudomonas aeruginosa PAO1 after 18 to 24 hrs by broth microdilution method; type: functional; outline: as §4
# Staphylococcus aureus [19] = assay: Antibacterial activity against methicillin-susceptible Staphylococcus aureus after 18 to 24 hrs by broth microdilution method; type: functional; outline: as §4
# Staphylococcus aureus [20] = assay: Antibacterial activity against Staphylococcus aureus ARC516 infected in CD1 mouse neutropenic thigh infection model assessed as 1 log reduction in colony forming unit per […] at 48 mg/kg, ip qd administered 2 hrs post-infection measured 24 hrs post-treatment relative to vehicle treated control; type: functional; conditions: route intraperitoneal; outline: as §3
# [21] = Inhibition of Escherichia coli ATPase activity of topoisomerase 4 ParC/ParE subunit assessed as reduction in inorganic phosphate production after 24 hrs by ammonium molybdate/malachite-green based assay
# Outline: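 Each reaction contained 0.5 nM each of E. coli ParC and ParE, 0.16 mM ATP and 0.005 mg/mL sheared salmon sperm DNA in 20 mM Tris pH 8.0 with 50 mM ammonium acetate, 8.0 mM MgCl₂, 0.5 mM EDTA, 5 mM DTT, 2.5% glycerol and 0.005% Brij-35. Compound dilution series; 24 h at room temperature. Quenched with malachite green; absorbance read at 650 nm. IC50 is the mean of three replicate experiments.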
# Mus musculus [22] = assay: AUC (infinity) in Staphylococcus aureus ARC516 infected in CD1 mouse neutropenic thigh infection model at 20 mg/kg, ip qd by LC-MS/MS analysis; type: ADME, organism-based; set-up: time infinity, dose 20 mg/kg, route intraperitoneal; conditions: in vivo
# Outline: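 Exposure in neutropenic CD-1 mice thigh-infected with S. aureus ARC516 (target 5 × 10⁵ cfu/thigh), dosed ip once daily from 2 h post-infection. Groups of three killed at timed intervals; blood taken by cardiac puncture. Plasma drug measured by LC-MS/MS; parameters from a noncompartmental model.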
# Staphylococcus aureus [23] = assay: Antibacterial activity against Staphylococcus aureus ARC516 infected in CD1 mouse neutropenic thigh infection model assessed as 1 log reduction in colony forming unit per […] at 20 mg/kg, ip qd administered 2 hrs post-infection measured 24 hrs post-treatment relative to vehicle treated control; type: functional; conditions: route intraperitoneal
# Outline: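 Mice rendered neutropenic with ip cyclophosphamide (150 mg/kg 4 days and 100 mg/kg 1 day before infection), then infected with MSSA ARC516 at a target 5 × 10⁵ cfu/thigh. Groups of five dosed ip once daily from 2 h post-infection; vehicle group of five. At 24 h after treatment start, thighs homogenized and plated on tryptic soy agar, 37 °C overnight, cfu counted.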
# Voltage-gated inwardly rectifying potassium channel KCNH2, sequence (Q12809 whole entry): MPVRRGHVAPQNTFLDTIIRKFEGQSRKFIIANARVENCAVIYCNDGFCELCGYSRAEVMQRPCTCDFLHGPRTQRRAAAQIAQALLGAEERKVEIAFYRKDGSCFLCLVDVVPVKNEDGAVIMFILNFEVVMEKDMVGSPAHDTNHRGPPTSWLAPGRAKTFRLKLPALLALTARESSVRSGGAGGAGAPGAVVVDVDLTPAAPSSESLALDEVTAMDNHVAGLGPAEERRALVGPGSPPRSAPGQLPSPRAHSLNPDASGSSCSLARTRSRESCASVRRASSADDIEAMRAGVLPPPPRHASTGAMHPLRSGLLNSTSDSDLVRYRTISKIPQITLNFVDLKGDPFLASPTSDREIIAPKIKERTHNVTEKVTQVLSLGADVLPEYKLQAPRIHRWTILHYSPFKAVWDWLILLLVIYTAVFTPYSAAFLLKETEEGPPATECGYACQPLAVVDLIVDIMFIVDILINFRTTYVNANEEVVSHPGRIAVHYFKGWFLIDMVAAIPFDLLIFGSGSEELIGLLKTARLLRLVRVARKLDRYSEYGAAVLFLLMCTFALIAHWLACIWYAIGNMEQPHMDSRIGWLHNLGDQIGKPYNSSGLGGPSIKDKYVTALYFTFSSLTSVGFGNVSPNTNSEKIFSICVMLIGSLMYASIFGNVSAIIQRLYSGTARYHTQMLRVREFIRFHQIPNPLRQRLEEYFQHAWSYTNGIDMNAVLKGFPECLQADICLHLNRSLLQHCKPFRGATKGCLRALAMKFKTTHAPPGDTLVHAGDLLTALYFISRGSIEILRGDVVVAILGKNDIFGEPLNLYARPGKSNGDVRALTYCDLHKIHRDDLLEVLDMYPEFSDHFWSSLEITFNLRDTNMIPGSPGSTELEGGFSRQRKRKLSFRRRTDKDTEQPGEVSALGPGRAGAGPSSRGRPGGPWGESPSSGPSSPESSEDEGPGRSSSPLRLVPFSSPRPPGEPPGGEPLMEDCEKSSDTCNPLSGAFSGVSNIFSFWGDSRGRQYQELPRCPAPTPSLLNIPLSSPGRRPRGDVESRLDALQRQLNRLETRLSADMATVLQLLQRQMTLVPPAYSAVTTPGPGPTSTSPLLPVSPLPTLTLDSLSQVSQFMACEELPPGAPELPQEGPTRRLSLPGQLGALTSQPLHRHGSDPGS
smiles,measurement,setting,value
COc1ccc2ncc(=O)n(CCN3CCC(NCc4cc5c(cn4)OCCO5)CC3)c2c1,half-life,[1],2.8 h
same,clearance,[2],21 mL/min/kg
same,AUC,[3],190 ng·h/mL
same,FC,Staphylococcus aureus [4],1.17
same,MIC,Escherichia coli,0.5 µg/mL
same,AUC,Mus musculus [5],0.47 µg/h/mL
same,logD,[6],0.93
same,AUC,[7],2300 ng·h/mL
same,AUC,Mus musculus [8],1.17 µg/h/mL
same,FC,Staphylococcus aureus [9],0.05
same,AUC,Mus musculus [10],0.76 µg/h/mL
same,AUC,Mus musculus [11],1.79 µg/h/mL
same,half-life,[12],8.3 h
same,MIC,Streptococcus pneumoniae,0.06 µg/mL
same,Vd,[13],32 L/kg
same,"fraction unbound at 16 h, 10 µM",[14],0.57
same,Vd,[15],11 L/kg
same,FC,Staphylococcus aureus [16],1.5
same,pIC50,[17],4.72
same,clearance,[18],338 mL/min/kg
same,MIC,Pseudomonas aeruginosa,4 µg/mL
same,MIC,Staphylococcus aureus [19],0.02 µg/mL
same,FC,Staphylococcus aureus [20],2.79
same,pIC50,[21],8.30
C[C@H]1COc2c(N3CCN(C)CC3)c(F)cc3c(=O)c(C(=O)O)cn1c23.C[C@H]1COc2c(N3CCN(C)CC3)c(F)cc3c(=O)c(C(=O)O)cn1c23.O [LEVOFLOXACIN],AUC,Mus musculus [22],2.5 µg/h/mL
same,FC,Staphylococcus aureus [23],1.46
